Results published in ChEMBL document CHEMBL3286252, “Synthesis, biological evaluation and structure-activity relationship of new GABA uptake inhibitors, derivatives of 4-aminobutanamides” (Eur J Med Chem, 2014).

Legend:
[1] = system: Mus musculus; assay: Antidepressant-like activity in albino Swiss (CD-1) mouse assessed as reduction in immobility time at 15 mg/kg, ip by forced swim test; assay type: functional; settings: route intraperitoneal
Procedure, shortened: (§1)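 Compound or vehicle was given i.p. 60 min before the test. Each mouse was placed for 6 min in a glass cylinder (25 cm high, 10 cm diameter) holding 10 cm of water at 23–25 C. Immobility, meaning passive floating, was timed over the final 4 min. 7–8 mice per group; ANOVA with Dunnett's test.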

[2] = system: Mus musculus; assay: Antidepressant-like activity in albino Swiss (CD-1) mouse assessed as reduction in immobility time at 30 mg/kg, ip by forced swim test; assay type: functional; settings: route intraperitoneal; procedure, shortened: as §1
[3] = system: Mus musculus; assay: Antinociceptive activity in albino Swiss (CD-1) mouse assessed as latency time to pain reaction at 30 mg/kg, ip by hot plate test (reference value: 13.9 +/- 1.2 secs); assay type: functional; settings: route intraperitoneal
[4] = system: Mus musculus; assay: Toxicity in albino Swiss (CD-1) mouse assessed as motor impairment at 30 to 100 mg/kg, ip measured after 60 mins by rotarod test; assay type: organism-based; parameters: dose 30-100 mg/kg, route intraperitoneal; settings: in vivo, 1 h
Procedure, shortened: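 Mice were trained for 3 days at 18 rpm on a rod of 2 cm diameter. At least 24 h after the last training, they were given 30 or 100 mg/kg or vehicle (1% Tween 80) i.p. 60 min before testing at 6, 18, then 24 rpm. Impairment was defined as failing to stay on the rod for 1 min; mean time on the rod was recorded.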

[5] = system: Mus musculus; assay: Toxicity in albino Swiss (CD-1) mouse assessed as decrease in locomotor activity at 30 mg/kg, ip after 60 mins; assay type: organism-based; parameters: dose 30 mg/kg, route intraperitoneal; settings: in vivo, 1 h
Procedure, shortened: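 Mice were pretreated i.p. with 30 mg/kg or vehicle (1% Tween 80) 60 min before testing. Each was placed alone in an IR-beam activity cage (40×40×31 cm) in a sound-attenuated room. Beam interruptions were counted over 30 min in five 6-min intervals. Analysis: repeated-measures ANOVA with Bonferroni.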

[6] = Retardation factor of the compound using 25%NH3/MeOH/DCM/PE at ratio of 45:225:600:90 as solvent system by thin layer chromatography; assay type: physicochemical
[7] = molecular target: Sodium- and chloride-dependent GABA transporter 1 (Mus musculus, UniProt P31648); assay: Inhibition of mouse GAT1 expressed in HEK293 cells assessed as decrease in [3H]GABA uptake; assay type: cell-based
[8] = molecular target: T1, GABA transporter 2 (Mus musculus, UniProt P31651); assay: Inhibition of mouse GAT2 expressed in HEK293 cells assessed as decrease in [3H]GABA uptake; assay type: cell-based
T1 sequence (P31651 whole entry): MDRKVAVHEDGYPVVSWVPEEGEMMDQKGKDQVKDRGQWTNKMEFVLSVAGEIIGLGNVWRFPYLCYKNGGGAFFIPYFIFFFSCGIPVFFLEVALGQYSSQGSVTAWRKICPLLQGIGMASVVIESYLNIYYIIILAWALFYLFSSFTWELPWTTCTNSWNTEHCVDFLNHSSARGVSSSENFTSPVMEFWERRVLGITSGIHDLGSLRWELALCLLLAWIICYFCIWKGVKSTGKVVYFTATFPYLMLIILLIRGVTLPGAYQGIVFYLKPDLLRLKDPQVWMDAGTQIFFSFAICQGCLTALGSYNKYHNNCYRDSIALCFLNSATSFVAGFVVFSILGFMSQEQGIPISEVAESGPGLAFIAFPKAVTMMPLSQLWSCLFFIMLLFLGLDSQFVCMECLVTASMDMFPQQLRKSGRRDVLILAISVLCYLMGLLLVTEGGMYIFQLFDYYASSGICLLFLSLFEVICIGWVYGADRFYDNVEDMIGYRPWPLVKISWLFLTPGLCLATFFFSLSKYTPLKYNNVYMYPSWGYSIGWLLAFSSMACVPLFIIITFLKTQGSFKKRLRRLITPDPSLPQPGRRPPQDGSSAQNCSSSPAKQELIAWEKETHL

[9] = molecular target: T2, GABA transporter 3 (Mus musculus, UniProt P31649); assay: Inhibition of mouse GAT3 expressed in HEK293 cells assessed as decrease in [3H]GABA uptake; assay type: cell-based
T2 sequence (P31649 whole entry): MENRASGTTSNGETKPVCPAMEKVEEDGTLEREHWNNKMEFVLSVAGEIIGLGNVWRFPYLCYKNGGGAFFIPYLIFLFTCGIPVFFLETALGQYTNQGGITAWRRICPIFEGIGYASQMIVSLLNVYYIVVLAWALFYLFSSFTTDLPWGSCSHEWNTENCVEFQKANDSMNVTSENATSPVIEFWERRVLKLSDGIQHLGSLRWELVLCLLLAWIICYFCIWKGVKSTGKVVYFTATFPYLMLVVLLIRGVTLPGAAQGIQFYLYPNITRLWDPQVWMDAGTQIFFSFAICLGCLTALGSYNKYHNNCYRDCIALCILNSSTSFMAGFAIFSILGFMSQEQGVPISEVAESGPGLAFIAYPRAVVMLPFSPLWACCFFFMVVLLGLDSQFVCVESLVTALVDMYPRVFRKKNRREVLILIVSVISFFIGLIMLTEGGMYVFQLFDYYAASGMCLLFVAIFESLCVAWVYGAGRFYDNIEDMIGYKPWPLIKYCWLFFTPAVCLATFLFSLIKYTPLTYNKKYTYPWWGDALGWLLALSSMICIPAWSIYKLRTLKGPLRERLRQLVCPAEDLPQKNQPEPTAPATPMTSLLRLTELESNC

[10] = molecular target: T3, GABA transporter 4 (Mus musculus, UniProt P31650); assay: Inhibition of mouse GAT4 expressed in HEK293 cells assessed as decrease in [3H]GABA uptake; assay type: cell-based
T3 sequence (P31650 whole entry): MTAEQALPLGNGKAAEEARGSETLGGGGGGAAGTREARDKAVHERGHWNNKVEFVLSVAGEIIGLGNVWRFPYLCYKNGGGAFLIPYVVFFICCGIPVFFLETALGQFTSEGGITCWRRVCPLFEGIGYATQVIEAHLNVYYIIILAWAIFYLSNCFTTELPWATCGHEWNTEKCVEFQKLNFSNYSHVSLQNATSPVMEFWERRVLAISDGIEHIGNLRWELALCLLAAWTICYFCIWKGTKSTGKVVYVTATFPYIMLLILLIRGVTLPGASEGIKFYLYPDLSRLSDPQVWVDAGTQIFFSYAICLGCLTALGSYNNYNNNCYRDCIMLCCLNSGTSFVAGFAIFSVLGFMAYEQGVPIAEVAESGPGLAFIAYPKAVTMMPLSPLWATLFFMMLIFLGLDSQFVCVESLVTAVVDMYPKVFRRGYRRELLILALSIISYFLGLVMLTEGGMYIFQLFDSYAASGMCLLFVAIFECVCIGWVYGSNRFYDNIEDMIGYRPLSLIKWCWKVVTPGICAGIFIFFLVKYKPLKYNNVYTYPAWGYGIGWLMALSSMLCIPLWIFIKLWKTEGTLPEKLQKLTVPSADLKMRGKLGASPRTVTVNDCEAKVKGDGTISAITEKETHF

[11] = molecular target: Sodium- and chloride-dependent GABA transporter 1 (Mus musculus) (UniProt P31648); assay: Displacement of NO711 from mouse GAT1 expressed in HEK293 cells assessed as NO711 binding at 100 uM by LC-MS/MS analysis; assay type: cell-based

Compound	inhibition in vivo at 15 mg/kg [1] [%]	inhibition in vivo at 30 mg/kg [2] [%]	Time [3] [s]	Activity [4]	Activity [5]	Rf [6]	IC50 [7] [µM]	IC50 [8] [µM]	IC50 [9] [µM]	IC50 [10] [µM]	Activity [11] [%]
NCCC(C(=O)NCc1ccc(Cl)cc1)N1CCN(C(c2ccccc2)c2ccccc2)CC1 (configuration not stated)	3.8	28.9	27.5	Non-toxic	Toxic	0.14	25.7	20.9	10.7	12	53
NCCC(C(=O)NCc1ccccc1Cl)N1CCN(C(c2ccccc2)c2ccccc2)CC1 (configuration not stated)	26	38.5	18.8	Non-toxic	Non-toxic	0.18	20.9	21.9	10.5	15.1	55
